Structures can show the parent of a compound that is named as a salt.

What all share (assay type): functional, cell-based
For assay [1], the system named is K562. The assay can be described thus: Cytotoxicity against human K562 cells after 72 hrs by SRB assay. The following applies: K562, 72 h.
In assay [2] the test system is A549. Put plainly: Cytotoxicity against human A549 cells after 72 hrs by SRB assay. To be noted: A549, 72 h. In a few lines: (§1)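 Adherent cells plated 24 h before treatment and exposed continuously to compound at 100, 10, 1 and 0.1 µM for 72 h. Cells were then fixed and stained with sulforhodamine B, and IC50 was determined. Amrubicin hydrochloride served as the positive control.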

Assay [3] concerns HT-29. The assay can be described thus: Cytotoxicity against human HT-29 cells after 72 hrs by SRB assay. The following applies: HT-29, 72 h. In a few lines: as §1

Consider `C[C@@H]1C(=O)O[C@H]2[C@@H]1O[C@]13O[C@@]4(CC[C@]5(C)C(=O)[C@](C)(O)[C@H]2[C@H]15)C[C@]12OC(=O)C[C@H]1O[C@@](C)(CO)[C@@H]2CC[C@H]4C3=O` [SCHISANDILACTONE I], for which the IC50 in assay [1], in assay [2] and in assay [3] was more than 100 µM throughout.
On to `C[C@@H]1C(=O)O[C@H]2[C@@H]1O[C@]13O[C@@]4(CC(=O)[C@]5(C)C(=O)[C@](C)(O)[C@H]2[C@@H]51)C[C@]12OC(=O)C[C@H]1O[C@@](C)(CO)[C@@H]2CC[C@H]4[C@H]3O` [SCHISANDILACTONE G], for which the IC50 in assay [1], in assay [2] and in assay [3] was more than 100 µM throughout.
Consider `C[C@@H]1C(=O)O[C@H]2[C@@H]1O[C@]13O[C@@]4(CC[C@]5(C)C(=O)[C@](C)(O)[C@@]2(O)[C@H]15)C[C@]12OC(=O)C[C@H]1O[C@@](C)(CO)[C@@H]2C[C@@H]1O[C@@]14C3=O` [SCHISANDILACTONE J], for which the IC50 in assay [1], in assay [2] and in assay [3] was more than 100 µM each time.
For `C[C@H]1C(=O)O[C@@H]2[C@H]1O[C@]1(C)[C@H]2[C@H]2[C@](C)(CC[C@]34C[C@]56OC(=O)C[C@H]5OC(C)(C)[C@@H]6C[C@H](O)[C@H]3C(=O)[C@@]2(O)O4)[C@@H]1O` [SCHISANDILACTONE B], the IC50 in assay [1], in assay [2] and in assay [3] was more than 100 µM in each case.
Take `CC(=O)[C@]1(N)Cc2c(O)c3c(c(O)c2[C@@H](O[C@H]2C[C@H](O)[C@H](O)CO2)C1)C(=O)c1ccccc1C3=O` [AMRUBICIN HYDROCHLORIDE]: the IC50 in assay [1] stood at 1.2 µM; in assay [2], 0.94 µM; in assay [3], 4.57 µM.
In the case of `C[C@@H]1C(=O)O[C@H]2[C@@H]1O[C@]13O[C@@]4(CC(=O)[C@]5(C)C(=O)[C@](C)(O)[C@@]2(O)[C@@H]51)C[C@]12OC(=O)C[C@H]1O[C@@](C)(CO)[C@@H]2CC[C@@H]4[C@H]3O` [SCHISANDILACTONE H], the IC50 in assay [1], in assay [2] and in assay [3] was more than 100 µM throughout.
Turning to `CC1=C[C@@H]([C@@H]2[C@H]3[C@](C)(C(=O)C[C@]45C[C@]67OC(=O)C[C@H]6O[C@@](C)(CO)[C@@H]7CC[C@@H]4[C@@H](O)[C@@]3(O)O5)C(=O)[C@]2(C)O)OC1=O` [SCHISANDILACTONE E], the IC50 in assay [1], in assay [2] and in assay [3] was more than 100 µM throughout.
Take `CC1=C[C@@H]([C@]2(O)[C@H]3[C@](C)(CC[C@]45C[C@]67OC(=O)C[C@H]6OC(C)(C)[C@@H]7C[C@@H](O)[C@H]4C(=O)[C@@]3(O)O5)C(=O)[C@]2(C)O)OC1=O` [SCHISANDILACTONE F]: the IC50 in assay [1], in assay [2] and in assay [3] was more than 100 µM throughout.
Take `CC1=C[C@@H]2O[C@]34O[C@@]5(CC[C@]6(C)C(=O)[C@](C)(O)[C@]2(OC1=O)[C@H]36)C[C@]12OC(=O)C[C@H]1O[C@@](C)(CO)[C@@H]2CC[C@@]5(O)C4=O` [SCHISANDILACTONE A]: the IC50 in assay [1], in assay [2] and in assay [3] was more than 100 µM each time.
Consider `C[C@H]1C(=O)O[C@@H]2[C@H]1O[C@@]1(C)C(=O)[C@@]3(C)CC[C@]45C[C@]67OC(=O)C[C@H]6OC(C)(C)[C@@H]7C[C@H](O)[C@H]4C(=O)[C@@](O)(O5)[C@H]3[C@@]21O` [SCHISANDILACTONE C], for which the IC50 in assay [1], in assay [2] and in assay [3] was more than 100 µM each time.
For `C[C@H]1C(=O)O[C@@H]2[C@H]1O[C@@]1(C)C(=O)[C@@]3(C)CC[C@]45C[C@]67OC(=O)C[C@H]6OC(C)(C)[C@@H]7C[C@@H](O)[C@H]4C(=O)[C@@](O)(O5)[C@H]3[C@@]21O` [SCHISANDILACTONE D], the IC50 in assay [1], in assay [2] and in assay [3] was more than 100 µM in each case.

Broadly, the IC50 is the concentration that inhibits the measured activity by half.

The values are drawn from ChEMBL document CHEMBL1212905, “Schisanartane nortriterpenoids with diverse post-modifications from Schisandra propinqua” (J Nat Prod, 2010).
